Measurements from ChEMBL document CHEMBL5329210, “Novel piperazine-1,2,3-triazole leads for the potential treatment of pancreatic cancer” (RSC Med Chem, 2023).

Key:
MIA PaCa-2 [1] = test: Inhibition of cell growth of human MIA PaCa-2 cells at 25 uM measured after 72 hrs by CCK8 assay relative to control; type: functional
Outline: (§1)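 Single 25 μM exposure, read by CCK-8, n = 3, relative to control. Seeding was 3×10^3/well for MiaPaCa2, 7×10^3/well for BxPC3 (in RPMI-1640/10% FBS) and 1×10^4/well for HPDE (in KSFM with rEGF/BPE). After 24 h attachment, cells were exposed for 72 h. CCK-8 was then incubated for 1 h, and A450 minus A650 was compared with 0.5% DMSO.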

MCF7 [2] = test: Inhibition of cell growth of human MCF7 cells at 25 uM measured after 72 hrs by MTT assay relative to control; settings: MCF7, 72 h
DU-145 = test: Inhibition of cell growth of human DU-145 cells at 25 uM measured after 72 hrs by MTT assay relative to control; settings: DU-145, 72 h
U-87 MG = test: Inhibition of cell growth of human U87 cells at 25 uM measured after 72 hrs by MTT assay relative to control
[3] = Inhibition of cell growth of human SJG2 cells at 25 uM measured after 72 hrs by MTT assay relative to control; settings: SJ-G2, 72 h
A2780 [4] = test: Inhibition of cell growth of human A2780 cells at 25 uM measured after 72 hrs by MTT assay relative to control; settings: A2780, 72 h
NCI-H460 = test: Inhibition of cell growth of human NCI-H460 cells at 25 uM measured after 72 hrs by MTT assay relative to control; settings: NCI-H460, 72 h
HT-29 [5] = test: Inhibition of cell growth of human HT-29 cells at 25 uM measured after 72 hrs by MTT assay relative to control; settings: HT-29, 72 h
BE(2)-C [6] = test: Inhibition of cell growth of human BE2C cells at 25 uM measured after 72 hrs by MTT assay relative to control
A-431 = test: Inhibition of cell growth of human A-431 cells at 25 uM measured after 72 hrs by MTT assay relative to control; settings: A-431, 72 h
[7] = Inhibition of cell growth of human MCF-10A cells at 25 uM measured after 72 hrs by MTT assay relative to control
HT-29 [8] = test: Inhibition of cell growth of human HT-29 cells at 25 uM measured after 72 hrs by MTT assay relative to control; type: functional
Outline: (§2)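 MTT read-out. Cancer lines were grown in DMEM with 10% FBS, glutamine and antibiotics. MCF10A was grown in DMEM:F12 with 5% horse serum, EGF, hydrocortisone, cholera toxin and insulin. Cells were plated in duplicate at 2500–4000/well, and drug was added 24 h later. After 72 h, absorbance was read at 540 nm. Single-point lines used 25 μM. GI50 is 50% growth inhibition versus untreated control. n = 3.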

ASPC1 = test: Inhibition of cell growth of human ASPC1 cells at 25 uM measured after 72 hrs by MTT assay relative to control; type: functional; outline: as §2
[9] = Inhibition of cell growth of human MCF-10A cells at 25 uM measured after 72 hrs by MTT assay relative to control; type: toxicity, cell-based; outline: as §2
BE(2)-C [10] = test: Inhibition of cell growth of human BE2C cells at 25 uM measured after 72 hrs by MTT assay relative to control; type: functional; outline: as §2
Capan-2 = test: Inhibition of cell growth of human Capan-2 cells at 25 uM measured after 72 hrs by MTT assay relative to control; type: functional; outline: as §2
MCF7 [11] = test: Inhibition of cell growth of human MCF7 cells at 25 uM measured after 72 hrs by MTT assay relative to control; type: functional; outline: as §2
A2780 [12] = test: Inhibition of cell growth of human A2780 cells at 25 uM measured after 72 hrs by MTT assay relative to control; type: functional; outline: as §2
BXPC-3 [13] = test: Inhibition of cell growth of human BXPC-3 cells at 25 uM measured after 72 hrs by MTT assay relative to control; type: functional; outline: as §2
PANC-1 = test: Inhibition of cell growth of human PANC-1 cells at 25 uM measured after 72 hrs by MTT assay relative to control; type: functional; outline: as §2
MIA PaCa-2 [14] = test: Inhibition of cell growth of human MIA PaCa-2 cells at 25 uM measured after 72 hrs by MTT assay relative to control; type: functional; outline: as §2
HPAC = test: Inhibition of cell growth of human HPAC cells at 25 uM measured after 72 hrs by MTT assay relative to control; type: functional; outline: as §2
[15] = Inhibition of cell growth of human HPDE cells at 25 uM measured after 72 hrs by CCK8 assay relative to control; type: toxicity, cell-based; outline: as §1
BXPC-3 [16] = test: Inhibition of cell growth of human BXPC-3 cells at 25 uM measured after 72 hrs by CCK8 assay relative to control; type: functional; outline: as §1

| SMILES | inhibition at 25 µM (MIA PaCa-2 [1]) [%] | inhibition at 25 µM (MCF7 [2]) [%] | inhibition at 25 µM (DU-145) [%] | inhibition at 25 µM (U-87 MG) [%] | inhibition at 25 µM [3] [%] | inhibition at 25 µM (A2780 [4]) [%] | inhibition at 25 µM (NCI-H460) [%] | inhibition at 25 µM (HT-29 [5]) [%] | inhibition at 25 µM (BE(2)-C [6]) [%] | inhibition at 25 µM (A-431) [%] | inhibition at 72 h, 25 µM [7] [%] | inhibition at 25 µM (HT-29 [8]) [%] | inhibition at 25 µM (ASPC1) [%] | inhibition at 72 h, 25 µM [9] [%] | inhibition at 25 µM (BE(2)-C [10]) [%] | inhibition at 25 µM (Capan-2) [%] | inhibition at 25 µM (MCF7 [11]) [%] | inhibition at 25 µM (A2780 [12]) [%] | inhibition at 25 µM (BXPC-3 [13]) [%] | inhibition at 25 µM (PANC-1) [%] | other results |
| --- | --- | --- | --- | --- | --- | --- | --- | --- | --- | --- | --- | --- | --- | --- | --- | --- | --- | --- | --- | --- | --- |
| CC(=O)Nc1ccc(S(=O)(=O)N2CCN(CCCn3cc(-c4ccc(F)cc4)nn3)CC2)cc1 | 35 | 27 | 35 | 16 | 67 | 50 | 18 | 22 | 38 | 28 | 41 |  |  |  |  |  |  |  |  |  |  |
| CCc1ccc(-c2cn(CCCN3CCN(S(=O)(=O)c4cccc(C(F)(F)F)c4)CC3)nn2)cc1 |  |  |  |  |  |  |  |  |  |  |  | 65 | 60 | 77 | 61 | 58 | 86 | 86 | 39 | 59 | inhibition at 25 µM (MIA PaCa-2 [14]): 50%; inhibition at 25 µM (HPAC): 41% |
| Cc1ccc(-c2cn(CCCN3CCN(S(=O)(=O)c4ccccc4C(F)(F)F)CC3)nn2)cc1 |  |  |  |  |  |  |  |  |  |  |  | 86 | 57 | 61 | 35 | 42 | 79 | 75 | 11 | 48 | inhibition at 25 µM (MIA PaCa-2 [14]): 38%; inhibition at 25 µM (HPAC): 41% |
| Cc1ccc(-c2cn(CCCN3CCN(S(=O)(=O)c4cccc(C(F)(F)F)c4)CC3)nn2)cc1 |  |  |  |  |  |  |  |  |  |  |  | 63 | 60 | 79 | 60 | 54 | 86 | 83 | 32 | 57 | inhibition at 25 µM (MIA PaCa-2 [14]): 48%; inhibition at 25 µM (HPAC): 40% |
| CC(=O)Nc1ccc(S(=O)(=O)N2CCN(CCCn3cc(-c4ccc(C(F)(F)F)cc4)nn3)CC2)cc1 | 43 | 42 | 52 | 16 | 42 | 67 | 30 | 59 | 41 | 31 | 73 |  |  |  |  |  |  |  |  |  |  |
| CC(=O)Nc1ccc(S(=O)(=O)N2CCN(CCCn3cc(-c4ccc(Br)cc4)nn3)CC2)cc1 | 34 | 28 | 54 | 4 | 48 | 46 | 19 | 58 | 39 | 16 | 58 |  |  |  |  |  |  |  |  |  |  |
| O=S(=O)(c1cccc(C(F)(F)F)c1)N1CCN(CCCn2cc(-c3ccc(Br)cc3)nn2)CC1 |  |  |  |  |  |  |  |  |  |  |  | 46 | 53 | 74 | 40 | 39 | 56 | 72 | 22 | 41 | inhibition at 25 µM (MIA PaCa-2 [14]): 35%; inhibition at 25 µM (HPAC): < 10% |
| O=S(=O)(c1ccccc1C(F)(F)F)N1CCN(CCCn2cc(-c3ccc(C(F)(F)F)cc3)nn2)CC1 |  |  |  |  |  |  |  |  |  |  |  | 69 | 50 | 64 | 62 | 42 | 75 | 80 | 19 | 54 | inhibition at 25 µM (MIA PaCa-2 [14]): 45%; inhibition at 25 µM (HPAC): 29% |
| COc1cccc(-c2cn(CCCN3CCN(S(=O)(=O)c4ccc(C(C)=O)cc4)CC3)nn2)c1 | < 10 |  |  |  |  |  |  |  |  |  |  |  |  |  |  |  |  |  |  |  | inhibition at 72 h, 25 µM [15]: 30.1%; inhibition at 25 µM (BXPC-3 [16]): 22.8% |
| CC(=O)Nc1ccc(S(=O)(=O)N2CCN(CCCn3cc(-c4ccccc4)nn3)CC2)cc1 | 30 | 24 | 34 | 10 | 59 | 47 | 23 | 31 | 32 | 31 | 44 |  |  |  |  |  |  |  |  |  |  |
| CC(=O)Nc1ccc(S(=O)(=O)N2CCN(CCCn3cc(-c4cccc(Cl)c4)nn3)CC2)cc1 | 32 | 31 | 24 | 1 | 33 | 49 | 18 | 42 | 27 | 2 | 43 |  |  |  |  |  |  |  |  |  |  |
| CC(=O)Nc1ccc(S(=O)(=O)N2CCN(CCCn3cc(-c4ccc(C)cc4)nn3)CC2)cc1 | 38 | 42 | 61 | 22 | 72 | 57 | 34 | 46 | 36 | 40 | 67 |  |  |  |  |  |  |  |  |  |  |
| CCc1ccc(-c2cn(CCCN3CCN(S(=O)(=O)c4ccccc4C(F)(F)F)CC3)nn2)cc1 |  |  |  |  |  |  |  |  |  |  |  | 79 | 59 | 63 | 52 | 25 | 82 | 75 | 16 | 48 | inhibition at 25 µM (MIA PaCa-2 [14]): 39%; inhibition at 25 µM (HPAC): 67% |
| COc1cccc(-c2cn(CCCN3CCN(S(=O)(=O)c4ccc(Cl)cc4)CC3)nn2)c1 | < 10 |  |  |  |  |  |  |  |  |  |  |  |  |  |  |  |  |  |  |  | inhibition at 72 h, 25 µM [15]: 54.3%; inhibition at 25 µM (BXPC-3 [16]): 22.9% |
| CC(=O)Nc1ccc(S(=O)(=O)N2CCN(CCCn3cc(-c4ccc([N+](=O)[O-])cc4)nn3)CC2)cc1 | 40 | 47 | 48 | 27 | 37 | 72 | 40 | 50 | 42 | 33 | 69 |  |  |  |  |  |  |  |  |  |  |
| CCc1ccc(-c2cn(CCCN3CCN(S(=O)(=O)c4ccc(NC(C)=O)cc4)CC3)nn2)cc1 | 38 | 30 | 42 | < 0 | 29 | 59 | 32 | 64 | 36 | 16 | 67 |  |  |  |  |  |  |  |  |  |  |
| COc1cccc(-c2cn(CCCN3CCN(S(=O)(=O)c4ccc(F)cc4)CC3)nn2)c1 | < 10 |  |  |  |  |  |  |  |  |  |  |  |  |  |  |  |  |  |  |  | inhibition at 72 h, 25 µM [15]: 40.8%; inhibition at 25 µM (BXPC-3 [16]): 15.1% |
| COc1cccc(-c2cn(CCCN3CCN(S(=O)(=O)c4ccc(C(C)C)cc4)CC3)nn2)c1 | 11.4 |  |  |  |  |  |  |  |  |  |  |  |  |  |  |  |  |  |  |  | inhibition at 72 h, 25 µM [15]: 48.8%; inhibition at 25 µM (BXPC-3 [16]): < 10% |
| COc1cccc(-c2cn(CCCN3CCN(S(=O)(=O)c4ccc(C(C)(C)C)cc4)CC3)nn2)c1 | < 10 |  |  |  |  |  |  |  |  |  |  |  |  |  |  |  |  |  |  |  | inhibition at 72 h, 25 µM [15]: 38.2%; inhibition at 25 µM (BXPC-3 [16]): < 10% |
